Hits are enriched below; roughly 2.2% of the tested compounds scored in any of these assays.
SUMO Mot1 rescue – inhibitors of SUMOylation pathway: yeast Mot1-301 growth rescue | S. cerevisiae Mot1-301 growth rescue, ATP luminescence, 38.5C; percent above DMSO median, 100 means doubled | hit rate 1% among 320,000 | AID 2716 | growth rescue, % at 18.8 µM;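 active = every valid replicate shows activation above 250% relative to neutral control wells; inactive = the rest, any valid replicate at or below 250%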
Yeast superoxide – yeast age-related superoxide inhibition as caloric restriction mimetic; S. cerevisiae aged cells, superoxide DHE fluorescence; active compounds read low; superoxide response (% of plate mean), % at 10 µM; hit rate 0.18% among 330,000; AID 2690;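 active = superoxide response under a set limit, about three screen SD below normal, cut at about 65% in these data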;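 note: yeast aged for seven days with compound at 30 °C before DHE staining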
Ecoli rRNA inh – selective bacterial rRNA inhibition in E. coli; E. coli WT GFP vs humanized-ribosome RFP mutants, fluorescence, 24 h; active compounds read low; DMSO median 0, no signal -100; GFP signal change (wild-type ribosome), % (test concentration not listed); hit rate 1.6% among 350,000;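 active = significant combined selectivity score with lowered wild-type GFP, culture density cut under 30%, mutant RFP and density less affected; inactive = any of these conditions unmet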
Cneo AK release – Cryptococcus neoformans lysis via adenylate kinase release; C. neoformans lysis, adenylate kinase release luminescence, 4 h; normalised: neutral wells 0, clomiphene wells 100; lysis activity, % at 15 µM; hit rate 0.2% among 360,000;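 active = mean lysis activity across replicates of at least 80%, whatever share of replicates individually reach that level; inactive = mean lysis activity below 80%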
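Signal: Adenylate kinase release luminescence | Assay system: Log-phase Cryptococcus neoformans yeast cells | Input: Cells at 5 × 10^6 per mL | Buffer or medium: Fresh YPD growth medium | Compound: Single dose | Schedule: Static 4 h at 37 °C with compound, 1 h detection | Controls: Clomiphene | Read-out: Luminescence rise reflecting yeast cell lysis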
PglD DTNB – blocks C. jejuni PglD acetyltransferase activity; purified PglD enzyme, DTNB colorimetric CoA detection; inhibition, % at 12.5 µM; hit rate 0.098% among 360,000; AID 602405; in the data active = inhibition above about 16%, passing the limit was not always enough
Mot1 SUMO dose – inhibits SUMO pathway, affecting Mot1-301 yeast growth; growth activity, percent, % at 42 µM; S. cerevisiae Mot1-301 galactose growth, ATP luminescence, 24 h; -100 = growth of slx-deleted rescue strain; shares compounds with SUMO Mot1 rescue; 2,300 tested, under 10 active;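 active = Signal drops as the depositor expects, and the fitted half-maximal dose is no more than ten times the top valid tested dose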;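 note: more negative values mean stronger growth rescue toward the control strain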
Large screens that a line does not name were inactive (follow-up assays come after a bar, where shown).

O=C(c1ccc(F)cc1)N1CCCCN2[C@H](C1)[C@@H](c1ccc(-c3ccc(F)cc3)cc1)[C@@H]2CO	none (no result: SUMO Mot1 rescue, Yeast superoxide, Ecoli rRNA inh)
CCOC(=O)c1c(/N=C/C2C(=O)CCCC2=O)sc2c1CCCC2	SUMO Mot1 rescue 467 (no result: Cneo AK release, PglD DTNB) | Mot1 SUMO dose inactive
CCN(CC)S(=O)(=O)c1ccc(NC(=O)C(C)N(c2ccccc2)S(C)(=O)=O)cc1 (stereo not given)	SUMO Mot1 rescue active (no result: Ecoli rRNA inh) | Mot1 SUMO dose inactive
Cc1cccc(S(=O)(=O)N2C[C@H]3[C@@H](c4ccccc42)[C@@H](CO)N3C(=O)C2CC2)c1	none (no result: SUMO Mot1 rescue, Yeast superoxide)
CC(=O)NCCc1nc2cc(NC(=O)c3ccc(F)cc3)ccc2n1C	SUMO Mot1 rescue 741 | Mot1 SUMO dose inactive
COc1cc2cc(C)c3nnc(SCC(=O)Nc4cc(C)on4)n3c2cc1OC	SUMO Mot1 rescue 421 (no result: Cneo AK release, PglD DTNB) | Mot1 SUMO dose inactive
O=C(CCN1CCc2ccccc2C1)Nc1ccc2c(c1)OCO2	SUMO Mot1 rescue 836 (no result: Ecoli rRNA inh) | Mot1 SUMO dose inactive
COC(=O)c1ccc2c(=O)n(CCCCCC(=O)N3CCN(c4ccccc4)CC3)c(=O)[nH]c2c1	none (no result: Ecoli rRNA inh)
Cc1c(C2(O)CCCCC2)[nH]c2ccccc12	none (no result: SUMO Mot1 rescue, Yeast superoxide, Cneo AK release, PglD DTNB)
CCN(CC(O)Cn1c2ccccc2c2ccccc21)S(=O)(=O)c1ccc(F)cc1 (stereo not given)	none (no result: Ecoli rRNA inh)
Cc1cc(C)c(C#N)c(Sc2nc(C)c([N+](=O)[O-])c(C)c2C#N)n1	none (no result: SUMO Mot1 rescue, Yeast superoxide, Cneo AK release, PglD DTNB)
O=C(Nc1ccc2oc(-c3ccccc3F)nc2c1)c1ncn[nH]1	SUMO Mot1 rescue active (no result: Ecoli rRNA inh) | Mot1 SUMO dose inactive
COc1ccc(CCC(=O)Nc2ccc3c(c2)OCO3)cc1	SUMO Mot1 rescue 563 | Mot1 SUMO dose inactive
COCC#Cc1cnc2c(c1)C(=O)N([C@@H](C)CO)C[C@H](C)[C@@H](CN(C)C(=O)CCN1CCCCC1)O2	none (no result: SUMO Mot1 rescue, Yeast superoxide)
CCCc1nc2oc3c(NCCN(C)C)ncnc3c2c2c1CCCC2	none (no result: Ecoli rRNA inh)
CCCNC(=O)N1[C@H](C#N)[C@H](c2ccc(-c3ccccc3F)cc2)[C@H]1CO	none (no result: SUMO Mot1 rescue, Yeast superoxide)
CCCn1nnnc1NCc1ccccc1OCc1ccc(F)cc1	none (no result: Ecoli rRNA inh)
Cc1cccc(NC(=S)Nc2cccc(C(F)(F)F)c2)n1	none (no result: Ecoli rRNA inh)
O=C(NCC1CCCO1)C1CC(c2ccc(Cl)c(Cl)c2)=NO1 (stereo not given)	SUMO Mot1 rescue 870 (no result: Ecoli rRNA inh) | Mot1 SUMO dose inactive
COc1ccc(Nc2cc(NCCCO)c([N+](=O)[O-])c3nonc23)cc1	SUMO Mot1 rescue 382 | Mot1 SUMO dose inactive
Cc1onc(-c2ccccc2Cl)c1C(=O)O/N=C(\N)c1ccccc1	none
CCOC(=O)N1CCN(C(=O)c2ccc(OC)c(OC)c2)CC1	SUMO Mot1 rescue active (no result: Ecoli rRNA inh) | Mot1 SUMO dose inactive
C[C@@H]1CCCCO[C@H](CN(C)C(=O)Nc2ccc(F)cc2)[C@H](C)CN([C@H](C)CO)C(=O)c2cc(NS(C)(=O)=O)ccc2O1	none (no result: SUMO Mot1 rescue, Yeast superoxide)
COC(=O)C1=C(C)N(Cc2ccccc2)C(=S)N[C@H]1c1cccc(F)c1	SUMO Mot1 rescue 584, Cneo AK release 180 | Mot1 SUMO dose inactive
O=C(Nc1nc2ccccc2s1)c1cccc(S(=O)(=O)N2CCc3ccccc32)c1	SUMO Mot1 rescue active | Mot1 SUMO dose inactive
C[C@@H]1CCCCO[C@H](CN(C)C(=O)Nc2ccc3c(c2)OCO3)[C@H](C)CN([C@@H](C)CO)C(=O)c2cc(NS(=O)(=O)c3cn(C)cn3)ccc2O1	none (no result: SUMO Mot1 rescue, Yeast superoxide)
COc1cc(C(c2c(C)[nH][nH]c2=O)c2c(C)[nH][nH]c2=O)cc(OC)c1OC	SUMO Mot1 rescue 674 (no result: Cneo AK release, PglD DTNB) | Mot1 SUMO dose inactive
CCCn1c(SC(C)C(=O)NCC2CCCO2)nc2sc(CC)cc2c1=O (stereo not given)	SUMO Mot1 rescue 466 | Mot1 SUMO dose inactive
COc1ccc(CN(C)C[C@H]2Oc3ccc(NS(C)(=O)=O)cc3C(=O)N([C@@H](C)CO)C[C@H]2C)cc1	none (no result: SUMO Mot1 rescue, Yeast superoxide)
CCn1c2ccccc2c2cc(/C=N/O)ccc21	none (no result: Cneo AK release, PglD DTNB)
C[C@H](CO)N1C[C@H](C)[C@@H](CN(C)S(=O)(=O)c2ccc(F)cc2)OCc2ccccc2-c2ccccc2C1=O	none (no result: SUMO Mot1 rescue, Yeast superoxide, Cneo AK release, PglD DTNB)
CCN(CC(=O)Nc1ccc(OC)cc1)CC(=O)Nc1ccc(Br)cc1F	none (no result: Cneo AK release, PglD DTNB)
O=C(c1ccco1)N1CCN(C(=O)C2Cc3ccccc3CN2S(=O)(=O)c2ccc(F)cc2)CC1 (stereo not given)	SUMO Mot1 rescue 901 (no result: Ecoli rRNA inh) | Mot1 SUMO dose inactive
CCOC(=O)Cn1c(=O)oc2cc(S(=O)(=O)NC(C)(C)CC)ccc21	SUMO Mot1 rescue 643 | Mot1 SUMO dose inactive
O=C1CN(C(=O)COC(=O)CCNS(=O)(=O)c2ccc(Cl)cc2)c2ccccc2N1	SUMO Mot1 rescue 365 | Mot1 SUMO dose inactive
COC(=O)c1c(NC(=O)CCC(=O)O)sc2c1CCCCC2	none (no result: Cneo AK release, PglD DTNB)
CCOc1ccccc1NC(=O)c1ccc2c(c1)C(=O)N(CC(C)C)C2=O	SUMO Mot1 rescue 551 | Mot1 SUMO dose inactive
Cc1nn(CC(=O)Nc2ccccn2)c(C)c1[N+](=O)[O-]	SUMO Mot1 rescue 424 (no result: Ecoli rRNA inh) | Mot1 SUMO dose inactive
O=C1NC(=O)N(Cc2ccccc2)C1=O	SUMO Mot1 rescue active | Mot1 SUMO dose inactive
CC(C)=CC(=O)N1CCCC(N2CCN(c3ccc(F)cc3)CC2)C1 (stereo not given)	SUMO Mot1 rescue active | Mot1 SUMO dose inactive
CS(=O)(=O)c1ccc(Cl)c(C(=O)O)c1	SUMO Mot1 rescue 608 (no result: Ecoli rRNA inh) | Mot1 SUMO dose inactive
COC(=O)c1sccc1NC(=S)N1CCCCC1	SUMO Mot1 rescue active (no result: Ecoli rRNA inh) | Mot1 SUMO dose inactive
CN1C(=O)c2cc(NC(=O)c3cc(F)cc(F)c3)ccc2OC[C@H]2O[C@@H](CC(=O)O)CC[C@@H]21	none (no result: SUMO Mot1 rescue, Yeast superoxide)
CC(C)CCn1c(C(C)O)nc2ccccc21 (stereo not given)	SUMO Mot1 rescue 433 (no result: Ecoli rRNA inh) | Mot1 SUMO dose inactive
COc1cccc(CN(C)C(=O)c2cc(-c3ccc(OC)c(OC)c3)nc3ccccc23)c1	none
CO[C@@H]1CN(C)C(=O)c2ccc(NC(=O)C3CCCC3)cc2OC[C@H](C)N(C(C)=O)C[C@@H]1C	none (no result: SUMO Mot1 rescue, Yeast superoxide)
CC(C)C(=O)Nc1ccc(NC(=S)NC(=O)c2ccccc2F)cc1	SUMO Mot1 rescue 495 | Mot1 SUMO dose inactive
N#CC1=C(SCC(N)=O)NC(=O)CC1c1ccccc1Cl (stereo not given)	SUMO Mot1 rescue 613 | Mot1 SUMO dose inactive
CCOC(=O)CN1C(=O)S/C(=C\c2ccc(-c3cccc(C(=O)O)c3C)o2)C1=O	none
CC(=O)c1ccc(C(=O)N2CCCC(N3CCN(c4ccc(F)cc4)CC3)C2)s1 (stereo not given)	SUMO Mot1 rescue 508 | Mot1 SUMO dose inactive
C[C@@H]1CN([C@H](C)CO)C(=O)c2cc(C#Cc3ccccn3)cnc2O[C@H]1CN(C)Cc1ccncc1	none (no result: SUMO Mot1 rescue, Yeast superoxide)
